High-throughput results deposited in PubChem by Sanford-Burnham Center for Chemical Genomics.
An excerpt weighted towards active compounds, which were near 1.7% of everything screened.
LMPTP inh: blocks human LMPTP phosphatase. P24666. recombinant LMPTP-A, OMFP fluorogenic substrate, fluorescence intensity. inhibition, % at 20 µM. hit rate 0.22% among 360,000. AID 651560;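 active means compounds that cut the enzyme signal by at least half of the control window in the single-dose screen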;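 further: plate controls were DMSO wells with enzyme plus substrate for no effect and substrate without enzyme for full effect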
Target sequence (P24666 whole entry, looked up): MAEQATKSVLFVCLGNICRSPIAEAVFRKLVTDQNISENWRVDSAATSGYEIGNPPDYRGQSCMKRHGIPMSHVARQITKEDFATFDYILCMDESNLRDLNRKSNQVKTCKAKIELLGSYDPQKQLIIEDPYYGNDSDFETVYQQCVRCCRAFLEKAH
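Buffer or medium: Bis-Tris pH 6.0, DTT, detergent; Assay system: LMPTP-A enzyme; Quantity: 0.625 nM enzyme; Detection: endpoint fluorescence intensity; Times: 50 min dark incubation at room temperature; Controls: substrate-only low control, DMSO enzyme-plus-substrate high control; Doses: single 20 µM dose; Read-out: percent inhibition versus substrate-only and uninhibited controls; Reagent: 400 µM OMFP.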
Scp1 inh: inhibitors of human Scp-1 phosphatase. Q9GZU7. Recombinant Scp1, phosphopeptide, malachite green phosphate absorbance. inhibition, % at 20 µM. hit rate 0.88% among 340,000. AID 493091;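 active means inhibition above about 50% at 20 µM, limit read from the data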;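 further: plate controls were DMSO wells with enzyme for no effect and wells lacking enzyme for full effect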
Target sequence (Q9GZU7 76-261 limits assumed): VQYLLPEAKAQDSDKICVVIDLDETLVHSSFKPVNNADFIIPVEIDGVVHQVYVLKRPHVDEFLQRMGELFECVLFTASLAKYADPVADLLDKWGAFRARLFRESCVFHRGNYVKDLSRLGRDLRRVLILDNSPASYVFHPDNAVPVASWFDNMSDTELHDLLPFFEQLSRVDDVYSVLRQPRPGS
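Material: truncated SCP-1 phosphatase (76-261aa) / Buffer or medium: 50 mM Tris acetate pH 5.5, 0.005% Tween-20, 10 mM MgCl2 / Compound dosing: one concentration, 20 µM, with 1.0% DMSO / Incubation: 45 min room-temperature reaction, 5 min colour, 30 min stabiliser / Detection: colorimetric free-phosphate detection, absorbance 630 nm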
DNMT1 inh: DNMT1 (human) enzyme inhibition; inhibition (reported as % activation of signal), % at 10 µM; hit rate 0.83% among 360,000; P26358; DNMT1 molecular beacon, Hinp1I cleavage, fluorescence; in the data active means inhibition above about 50%
STEP block: inhibitors of human striatal-enriched phosphatase STEP; P54829; recombinant STEP, OMFP fluorogenic substrate, fluorescence; inhibition, % at 20 µM; hit rate 0.25% among 360,000; AID 588621;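 active means inhibition at 20 µM, scaled per plate between control wells, above about 37%, limit read from the data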;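 further: 0% = DMSO with enzyme and substrate and 100% = substrate only without enzyme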
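System: STEP (striatal-enriched tyrosine phosphatase) enzyme, cell-free; medium: Bis-Tris pH 6.0 buffer with DTT, detergent; dosing: 20 µM, 1% DMSO; times: reaction 20 min, ambient temperature; detection: fluorescence, 480/540 nm; read-out basis: normalized % inhibition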
SUMO1 PPI mod: modulators of human SUMO1-mediated protein-protein interactions | P63165 | SUMO1 binding to a labelled peptide, TR-FRET, 1 h | inhibition, % at 20 µM | hit rate 0.33% among 360,000; in the data active means inhibition above about 37%
Target sequence (P63165 whole entry, looked up): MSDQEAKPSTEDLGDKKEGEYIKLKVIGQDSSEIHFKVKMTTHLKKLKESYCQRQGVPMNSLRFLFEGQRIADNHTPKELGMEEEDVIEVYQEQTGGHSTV
DNMT1 confirm: DNMT1 inhibition confirmation, single concentration; shares compounds with DNMT1 inh; DNMT1 molecular beacon HinP1I cleavage, fluorescence; inhibition, % at 10 µM; hit rate 8% among 2,300; AID 602385;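 active means average inhibition of at least 30% in the single-concentration confirmation test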
Beacon interf: shows spectral interference in the DNMT1 beacon assay. DNMT1 molecular beacon spectral interference counterscreen, fluorescence 485/520. hit rate 1% among 2,300. activation (fluorescence interference), % at 10 µM. shares compounds with DNMT1 inh;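 active means activation of at least 30% at 10 µM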;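 further: DNMT1 catalytic domain with a HinP1I cleavage step and a FAM/dabcyl DNA beacon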
Numbers without * were called inactive; . = not tested or not shown.

SMILES | LMPTP inh | Scp1 inh | DNMT1 inh | STEP block | SUMO1 PPI mod | DNMT1 confirm | Beacon interf
O=C(C1=C[C@H](c2csc3ccccc23)C[C@H](OCc2ccc(CO)cc2)O1)N1CCN(Cc2ccc3c(c2)OCO3)CC1 | 10.2 | -1.3 | -21.2 | 1.1 | 3.7 | . | .
O=C(CCN1C(=O)/C(=C\C=C\c2ccccc2)SC1=S)Nc1ccccc1C(=O)O | 2.2 | -1.8 | 75.3* | 2.1 | 13.0 | 13.3 | -1.3
COc1ccc(C(CC(=O)N2CCOCC2)c2c(OC)cc(OC)c3c(-c4ccccc4)cc(=O)oc23)cc1 (centres undefined) | 5.4 | 35.1 | 74.4* | -0.5 | -4.1 | 2.9 | -1.8
[O-][n+]1c2ccccc2[n+]([O-])c2cc(O)ccc21 | 20.1 | 57.4* | 56.4* | 10.7 | 21.1 | 1.9 | 1.5
CC(=O)NC(CC(C)C)C(=O)NC(CO)C(=O)NC(CCC(=O)O)C(=O)NC(C)C(=O)NC(CC(C)C)C(N)=O (centres undefined) | -0.4 | -4.4 | 0.1 | -0.8 | -0.1 | . | .
COc1ccc(-c2c(-c3cc(OC)cc(OC)c3)n(C)c3ccc(-c4cnc(N)nc4)cc23)cc1 | -1.0 | 4.4 | 54.2* | -0.2 | -1.2 | -0.1 | -2.0
O=C(COC(=O)c1cncc(Br)c1)NC12CC3CC(CC(C3)C1)C2 | -1.2 | . | 1.6 | -1.7 | 2.2 | . | .
COc1cc(C(=O)OCC(=O)N2CCCC2=O)cc(OC)c1C | 0.9 | 23.1 | 47.0 | -1.1 | 0.8 | . | .
Cn1ncc(N=Cc2c(O)ccc3ccccc23)c1C(=O)Nc1cccc(Cl)c1 | 2.6 | -6.7 | 51.1* | 0.0 | -6.2 | 7.4 | 0.4
N#Cc1nc(-c2cccs2)oc1NCC1CCCO1 (centres undefined) | -0.5 | -2.5 | 67.1* | -1.1 | 1.0 | 3.0 | 2.9
O=C(/C=C/[C@H]1O[C@@H](n2ccc(=O)[nH]c2=O)[C@H](O)[C@@H]1O)NCCc1cccs1 | -2.7 | . | 1.4 | -1.3 | 0.7 | . | .
O=C(Nc1ccc(N2CCOCC2)cc1)c1ccc2nc(-c3ccco3)c(-c3ccco3)nc2c1 | 3.7 | 12.1 | 3.1 | 2.1 | -3.1 | . | .
O=C(NCc1ccccc1)c1ccc(NC(=O)C2CCC2)cc1 | -0.7 | -0.1 | 4.8 | -2.7 | -0.5 | . | .
O=C(COC(=O)CCN1C(=O)/C(=C\C=C\c2ccccc2)SC1=S)Nc1ccc(Br)cc1 | 3.9 | -15.5 | 66.6* | 2.7 | -3.1 | 2.5 | 4.6
CCn1c(C)nc2cc(C(=O)NNC(=O)[C@@H](NC(=O)c3cc(OC)cc(OC)c3)C(C)C)ccc21 | -1.8 | -6.8 | 4.0 | -0.1 | -2.6 | . | .
Cc1cc(SCc2ccc([N+](=O)[O-])cc2)nc(=O)[nH]1 | 8.1 | 29.6 | 51.6* | 2.4 | -16.7 | 1.8 | -1.4
CCOC(=O)C1=C(C)N=c2s/c(=C\c3ccc(OCC(=O)O)c(OC)c3)c(=O)n2C1c1ccc(OC)cc1 (centres undefined) | 2.1 | 2.2 | 0.7 | 3.4 | -15.4 | . | .
C=CCn1c(SCC(=O)NC2CCCC2)nc2scc(-c3ccco3)c2c1=O | 5.8 | 0.7 | 51.9* | 9.8 | 2.8 | 2.4 | 3.3
COc1nnc(-c2ccc(C(=O)N3C[C@@H]4C[C@H](C3)c3cccc(=O)n3C4)cc2)c2ccccc12 | 3.9 | 3.6 | 2.8 | -2.9 | -1.0 | . | .
O=C(N/N=C/c1cc(Br)c(Br)o1)c1ccc2c(c1)OCCO2 | 34.7 | 83.8* | 71.8* | 9.5 | 2.7 | 13.8 | 0.3
O=C(CCN1C(=O)/C(=C\c2ccco2)SC1=S)Nc1ccc(C(=O)O)c(O)c1 | 23.3 | 79.7* | 91.1* | 42.8* | 65.5* | 15.6 | 0.4
CC1CCN(S(=O)(=O)c2ccc(-c3nnc(SCc4cccnc4)o3)cc2)CC1 | 1.4 | -0.1 | 55.1* | -2.5 | -1.3 | 1.6 | 0.6
COC(=O)CCCC(=O)NC1CCCc2c1cnn2-c1ccc(F)cc1F (centres undefined) | -0.4 | -5.1 | 0.0 | 1.5 | 2.6 | . | .
O=C(COC(=O)c1ccccc1)Nc1ccc2[nH]c(=O)[nH]c2c1 | -1.2 | -2.8 | 0.1 | -2.8 | 3.7 | . | .
CCOC(=O)/C(C#N)=C/c1ccc(OCC(=O)Nc2ccc(C)c(C)c2)c(OC)c1 | 2.1 | 0.6 | 54.1* | 0.4 | 1.5 | 2.4 | -2.3
